Results as given in ChEMBL document CHEMBL3120057, “Bioactive limonoids from the leaves of Azaridachta indica (Neem)” (J Nat Prod, 2014).
Activity calls are given as the source filed them. The rule behind the calls is not given here.

Assays:
PC-3 [1] = test: Cytotoxicity against human PC3 cells assessed as growth inhibition at 100 uM after 48 hrs by trypan blue exclusion assay; type: functional, cell-based
How it was run: (§1)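 Cells cultured in DMEM with 10% FBS, streptomycin and penicillin at 37 °C under 5% CO2, and plated at 1.2 × 10^5/mL one day before treatment. Single 100 μM exposure for 48 h from DMSO stock diluted in medium. Viability read by MTT at 550 nm, blank-subtracted, as % of DMSO-vehicle control. Random checks by trypan blue exclusion count.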

HeLa [2] = test: Cytotoxicity against human HeLa cells assessed as growth inhibition at 100 uM after 48 hrs by trypan blue exclusion assay; type: functional, cell-based; how it was run: as §1
PC-3 [3] = test: Cytotoxicity against human PC3 cells after 48 hrs; type: functional, cell-based; settings: PC-3, 48 h
How it was run: (§2)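 MTT viability. ATCC cells in DMEM with 10% FBS and penicillin/streptomycin at 37 °C under 5% CO2, plated at 1.2 × 10^5/mL the day before dosing. Exposed 48 h to 20−100 μM (DMSO stocks diluted in medium). Formazan dissolved in DMSO and read at 550 nm. Viability expressed as % of vehicle control, blank-subtracted. Checked by trypan blue count. PEITC as positive control. Mean ± SD, at least three experiments in duplicate.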

HeLa [4] = test: Cytotoxicity against human HeLa cells after 48 hrs; type: functional, cell-based; how it was run: as §2
[5] = molecular target: Heat shock protein HSP 90-alpha (Homo sapiens, UniProt P07900); test: Binding affinity to recombinant HSP90-alpha (unknown origin) by surface plasmon resonance analysis

Activity [5] | SMILES | growth inhibition (GI) (PC-3 [1]) | growth inhibition (GI) (HeLa [2]) | IC50 (PC-3 [3]) [µM] | IC50 (HeLa [4]) [µM] | Kd [5] [µM]
– | CC(=O)O[C@@H]1[C@H](O)[C@H]2C(C)(C)C(=O)CC[C@]2(C)[C@H]2CC[C@]3(C)C(=CC[C@H]3[C@@H]3CC(=O)OC3=O)[C@]12C (relative stereo) | inactive | inactive | – | – | –
– | CC(=O)O[C@@H]1[C@H](O)[C@H]2C(C)(C)C(=O)C=C[C@]2(C)[C@H]2CC[C@]3(C)C(=CC[C@H]3c3ccoc3)[C@]12C [NIMONOL] | Active | Active | 95 | 77 | –
– | COc1cc(/C=C/C(=O)OC[C@H]2O[C@@H](OC(C)(C)C(=O)O)[C@H](O)[C@@H](O)[C@@H]2O)cc(OC)c1O | inactive | inactive | – | – | –
– | CC(=O)O[C@@H]1[C@H](O)[C@H]2C(C)(C)C(=O)C=C[C@]2(C)[C@H]2CC[C@]3(C)C(=CC[C@H]3C3=COC(=O)C3O)[C@]12C (relative stereo) | inactive | inactive | – | – | –
inactive | COC(=O)C[C@H]1[C@]2(C)C3=C(C)[C@H](C4=COC(=O)C4O)C[C@@H]3O[C@@H]2[C@H](O)[C@@H]2[C@]1(C)C(=O)C=C[C@@]2(C)O (stereo partly drawn) | inactive | inactive | – | – | –
– | CC(=O)O[C@@H]1[C@H](O)[C@H]2C(C)(C)C(=O)C=C[C@]2(C)[C@H]2CC[C@]3(C)C(=CC[C@H]3[C@@H]3CC(=O)OC3=O)[C@]12C (relative stereo) | Active | Active | > 100 | 95 | –
– | CC(=O)O[C@@H]1[C@H](O)[C@H]2C(C)(C)C(=O)CC[C@]2(C)[C@H]2CC[C@]3(C)C(=CC[C@H]3C3=COC(=O)C3O)[C@]12C (stereo partly drawn) | inactive | inactive | – | – | –
– | CC(=O)O[C@@H]1[C@H](O)[C@H]2C(C)(C)C(=O)CC[C@]2(C)[C@H]2CC[C@]3(C)C(=CC[C@H]3c3ccoc3)[C@]12C | Active | Active | 90 | 74 | –
inactive | CC(=O)O[C@@H]1C[C@H](OC(=O)C=C(C)C)[C@@]2(C)[C@H]3[C@@H](OC[C@]13C)[C@@H](O)[C@@]1(C)C3=CC[C@@H]([C@@H]4COC(=O)C4)[C@]3(C)CC[C@@H]12 | inactive | inactive | – | – | –
– | CC(=O)O[C@H]1C[C@@H](OC(C)=O)[C@@]2(C)CO[C@@H]3[C@@H](O)[C@@]4(C)C5=CC[C@@H](c6ccoc6)[C@]5(C)CC[C@@H]4[C@]1(C)[C@@H]32 | Active | Active | 80 | 74 | 0.049
– | C/C=C(\C)C(=O)O[C@H]1C[C@@H](O)[C@@]2(C(=O)OC)CO[C@H]3[C@@H](O)[C@@](C)([C@]45O[C@@]4(C)[C@H]4C[C@@H]5O[C@@H]5OC=C[C@@]54O)[C@@H]4[C@@H](C(=O)OC)OC[C@@]14[C@@H]32 | inactive | inactive | – | – | –
inactive | COC(=O)C[C@H]1[C@]2(C)C3=C(C)[C@H](C4=CC(=O)OC4O)C[C@@H]3O[C@@H]2[C@H](O)[C@@H]2[C@]1(C)C(=O)C=C[C@@]2(C)O (stereo partly drawn) | inactive | inactive | – | – | –
– | COC(=O)[C@H]1OC[C@]23[C@@H]1[C@](C)([C@]14O[C@@]1(C)[C@H]1C[C@@H]4O[C@@H]4OC=C[C@@]41O)[C@H](O)[C@@H]1OC[C@](C(=O)OC)([C@H](O)C[C@@H]2O)[C@H]13 | inactive | inactive | – | – | –
– | CC(=O)O[C@@H]1[C@H](O)[C@H]2C(C)(C)C(=O)CC[C@]2(C)[C@H]2CC[C@]3(C)C(=CC[C@H]3[C@H]3COC(=O)C3)[C@]12C | inactive | inactive | – | – | –
– | C/C=C(\C)C(=O)O[C@H]1C[C@@H](O)[C@@]2(C)CO[C@H]3[C@H]4O[C@@H]5C[C@@H](c6ccoc6)C(C)=C5[C@@]4(C)[C@H](CC(=O)OC)[C@]1(C)[C@@H]32 [DESACETYL SALANNIN] | inactive | inactive | – | – | 0.033
